Test results as given in ChEMBL document CHEMBL1125890, “Synthesis, calcium-channel-blocking activity, and antihypertensive activity of 4-(diarylmethyl)-1-[3-(aryloxy)propyl]piperidines and structurally related compounds” (J Med Chem, 1991).

Assays:
[1] = species: Oryctolagus cuniculus; experiment: Calcium channel-blocking activity by determined by ability to antagonize calcium-induced contractions of isolated rabbit aortic strips; assay type: functional; conditions: Aorta, read-out: pA2 (converted)
How it was run: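 Rabbit aortic strips were bathed in turn in CaCl2-containing buffer, CaCl2-free buffer, then depolarizing (KCl) CaCl2-free buffer. Cumulative CaCl2 addition induced contractions, recorded with force-displacement transducers. Responses were compared without and with 1–100 nM test compound. pA2 was calculated by the Van Rossum method from at least three tissues.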

[2] = system: Rattus norvegicus; experiment: Antihypertensive activity expressed as change in mean arterial blood pressure (MABP) in spontaneously hypertensive rats (SHR), at 3-6h after 30 mg/kg oral administration; assay type: functional, Artery
How it was run: (§1)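 Adult male SHR, catheter implanted in carotid artery or abdominal aorta under anesthesia at least 24 h before dosing. Baseline pressure recorded 1-1.5 h. Compound given orally at 30 mg/kg as solution or suspension in 0.5% Tween 80/distilled H2O (v/v) or other vehicle. MABP read at 0.5, 1, 1.5, 2, 3, 4, 5 and 6 h. Average percent change from predose calculated per period. Paired one-tailed t test, p < 0.05. n = 3-6 rats unless noted.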

[3] = system: Rattus norvegicus; experiment: Antihypertensive activity expressed as change in mean arterial blood pressure (MABP) in spontaneously hypertensive rats (SHR),at 0.5-2h after 30 mg/kg oral administration; assay type: functional, Artery; how it was run: as §1

Structure (SMILES) | Kb [1] | Change [2] | Change [3]
COc1cc(C(C)=O)ccc1OCCCN1CCC(C(C#N)(c2ccc(F)cc2)c2ccc(F)cc2)C1 (stereo not given) | 6.31 nM | 1% | -2%
COc1cc(C(C)=O)ccc1OCCCN1CCC(C(c2ccc(F)cc2F)c2ccc(F)cc2F)CC1 | 15.8 nM | -16% | -12%
COc1cc(C(C)=O)ccc1OCCCN1CCC(CC(c2ccc(F)cc2)c2ccc(F)cc2)CC1 | 3.16 nM | -10% | -13%
COc1cc(C(C)=O)ccc1OCCCN1CCC(C(c2ccc(F)cc2)C2CCCCC2)CC1 (stereo not given) | 5.01 nM | -6% | 3%
COc1cc(C(C)=O)ccc1OCCCN1CCC(C(NC(C)=O)(c2ccc(F)cc2)c2ccc(F)cc2)CC1 | 63.1 nM | -7% | -3%
COc1cc(C(C)=O)ccc1OCCCCCN1CCC(C(c2ccc(F)cc2)c2ccc(F)cc2)CC1 | 3.16 nM | -13% | -5%
Fc1ccc(C(c2ccc(F)cc2)C2CCN(CCCSc3ccccc3)CC2)cc1 | 3.16 nM | -3% | -5%
CC(=O)Nc1ccc(OCCCN2CCC(C(c3ccc(F)cc3)c3ccc(F)cc3)CC2)cc1 | 12.6 nM | -12% | -12%
Fc1ccc(OCCCN2CCC(C(c3ccc(F)cc3)c3ccc(F)cc3)CC2)cc1 | 1.26 nM | -6% | -2%
COc1cc(C(C)=O)ccc1OCCCN1CCCC(CC(C#N)(c2ccc(F)cc2)c2ccc(F)cc2)C1 (stereo not given) | 12.6 nM | -5% | 2%
COc1ccc([C@@H]2Sc3ccccc3N(CCN(C)C)C(=O)[C@@H]2OC(C)=O)cc1 [DILTIAZEM] | 20 nM | -13% | -14%
Fc1ccc(C(c2ccc(F)cc2)N2CCN(C/C=C/c3ccccc3)CC2)cc1 [FLUNARIZINE] | 5.01 nM | -1% | -1%
Cc1cccc(C)c1NC(=O)CN1CCN(CCCC(c2ccc(F)cc2)c2ccc(F)cc2)CC1 [LIDOFLAZINE] | 31.6 nM | -9% | -9%
COC(=O)C1=C(C)NC(C)=C(C(=O)OC)C1c1ccccc1[N+](=O)[O-] [NIFEDIPINE] | 0.158 nM | -35% | -30%
COc1ccc(CCN(C)CCCC(C#N)(c2ccc(OC)c(OC)c2)C(C)C)cc1OC (stereo not given) [VERAPAMIL] | 10 nM | -22% | -19%
